Screens from PubChem BioAssay.
HCV core dimer = inhibitors of HCV core protein dimerization, primary screen, biochemical, TR-FRET, high-throughput | TR-FRET GST/Flag-core106 dimerization, 1536-well | actives 0.33% (n = 300,000) | inhibition, % at 5 µM | AID 1899, 2009;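 active = inhibition above the mean of all tested compounds plus 3 SD, set per screening campaign, cut at about 45% in these data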
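System: GST/Flag-tagged HCV core106 proteins. Incubation: compound-protein-antibody incubation 4 h at 22.5 °C. Technique: HTRF with 340 nm excitation, 617/671 nm emission. Medium: KF-containing HEPES buffer, pH 7.45, DTT, CHAPS, BSA. Read-out: inhibition (%) from 671 over 617 nm ratio. Also added: Eu(K)-anti-GST 90 ng/mL plus XL665-anti-Flag 1 µg/mL.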
ZTA DNA inh = counter-screen for EBNA-1 inhibitors: inhibitors of Epstein-Barr virus ZTA; P03206; ZTA-DNA binding, fluorescence polarization; inhibition, % at 11 µM; actives 0.15% (n = 320,000); AID 2234; in the data active = inhibition above about 33%
ALR inh = inhibitors of human ALR sulfhydryl oxidase, primary screen, biochemical, H2O2 detection, HRP-luminol luminescence, single point. purified ALR, DTT oxidation. actives 3.8% (n = 290,000). inhibition, % (test concentration not listed). AID 485317, 2010. FAD-linked sulfhydryl oxidase ALR (Homo sapiens), P55789;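 active = mean replicate inhibition above about 79%, with every replicate also reaching it, limit read from the data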
PfM18AAP inh-1 = PfM18AAP inhibitors, malaria aminopeptidase, primary screen, biochemical, QFRET, recombinant enzyme; H-Glu-NHMec fluorogenic cleavage; inhibition, % at 7.35 µM; actives 1.2% (n = 290,000);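 active = inhibition above the campaign mean inhibition over all tested compounds plus 3 SD, cut at about 28% in these data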
NS3 helicase inh = inhibitors of HCV NS3 helicase, primary screen, biochemical, Cy5 molecular beacon fluorescence | Hepatitis C virus NS3 helicase | inhibition, % at 10.9 µM | actives 0.56% (n = 290,000) | AID 1800, 2009 | NS3 helicase DNA unwinding;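 active = inhibition above the mean of all tested compounds plus 3 SD, set per campaign, cut at about 35% in these data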
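test system = hepatitis C virus NS3 helicase domain fragment enzyme | reagent = annealed dual-labelled DNA beacon duplex, ATP-started | times = 1 h at 25 °C | detection = Cy5 fluorescence, 0 and 60 min reads | read-out basis = percent inhibition from t60/t0 fluorescence ratio | control set = DMSO and thioflavine S | replication = one well per compound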
EBNA-1 inhibitor = EBNA-1 DNA-binding inhibitors, primary screen, biochemical, fluorescence polarization | inhibition, % at 14.8 µM | actives 0.34% (n = 300,000); in the data active = inhibition above about 28%
PfM18AAP inh-2 = PfM18AAP inhibitors, malaria aminopeptidase, confirmation, biochemical, QFRET, recombinant enzyme, triplicate. shares compounds with PfM18AAP inh-1. inhibition, % at 7.35 µM. actives 28% (n = 2,400). H-Glu-NHMec fluorogenic cleavage;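 active = mean inhibition over replicate wells above the hit cutoff set for the earlier primary screen, cut at about 29% in these data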
CTSL1 counter = cathepsin L1 inhibitors, retest, confirmation, counter-screen for PFM18AAP inhibitor project, biochemical, QFRET, triplicate | shares compounds with PfM18AAP inh-1 | purified cathepsin L1, Z-Leu-Arg-MCA fluorescence | inhibition, % at 5.96 µM | 2,400 tested, under 10 active | AID 2178, 2009;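 active = average inhibition across replicates above the hit cutoff set in the earlier primary screen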
Target sequence (P07711 whole entry, looked up): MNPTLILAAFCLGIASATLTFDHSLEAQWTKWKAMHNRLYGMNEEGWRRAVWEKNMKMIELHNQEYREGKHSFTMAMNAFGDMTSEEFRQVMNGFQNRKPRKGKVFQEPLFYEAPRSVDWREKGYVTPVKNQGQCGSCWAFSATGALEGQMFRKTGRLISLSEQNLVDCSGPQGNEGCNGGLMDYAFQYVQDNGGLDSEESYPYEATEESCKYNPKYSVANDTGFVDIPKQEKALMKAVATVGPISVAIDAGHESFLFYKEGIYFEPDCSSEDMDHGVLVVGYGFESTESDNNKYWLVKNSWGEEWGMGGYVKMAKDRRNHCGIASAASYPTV
Hits are given with their value; . = inactive; / = not tested or not shown. The list is not random: actives were taken first. Their share in the collection is about 5.2%.

SMILES | HCV core dimer | ZTA DNA inh | ALR inh | PfM18AAP inh-1 | NS3 helicase inh | EBNA-1 inhibitor | PfM18AAP inh-2 | CTSL1 counter
CC(C)OP(=O)(Oc1ccc(C(O)C(Cl)(Cl)Cl)cc1)OC(C)C (stereo not drawn) | . | . | . | . | . | . | / | /
Cc1ccc(CNCCc2ccccc2F)cc1 | . | . | . | . | . | . | / | /
COc1ccc(-n2c(/C=C/c3ccc(O)c(O)c3)nc3ccccc3c2=O)cc1 | . | . | . | 63 | . | . | 45 | .
CCN(CC)c1ccc(/C=N/c2sc3c(c2C#N)C2CCN3CC2)c(O)c1 | . | . | . | 32 | . | . | . | .
C=CCn1cc(C=C2C(=O)NC(=O)NC2=O)c2ccccc21 | . | . | . | 54 | . | . | 33 | .
NC(C(=O)O)c1cc(=O)[nH]o1 (stereo not drawn) | . | . | . | / | / | . | / | /
C/C(=N\Nc1ccccc1)c1c(O)[nH]c(=O)[nH]c1=O | . | . | . | . | . | . | / | /
Cn1cc(/C=C2\C(=O)NC(=O)N(c3ccccc3)C2=O)c2ccccc21 | . | . | . | 35 | . | . | 39 | .
CCN(CC)C(=O)Cn1cc(/C=C2\C(=O)NC(=O)N(c3ccccc3F)C2=O)c2ccccc21 | . | . | . | 35 | . | . | . | .
O[C@H]1C2CCC1C(N1CCCCC1)CC2 (stereo partly drawn) | . | . | / | . | . | . | / | /
CCOc1cc2c(cc1OCC)-n1cccc1C(c1ccc(OC(F)F)cc1)NC2 (stereo not drawn) | . | . | . | . | . | . | / | /
CC(C)(C)c1ccc(O)c(N=Cc2c(O)ccc3ccccc23)c1 | . | . | . | 89 | . | . | 45 | .
C[N+]1(C)[C@@H]2CC[C@H]1CC(OC(=O)[C@@H](CO)c1ccccc1)C2 (stereo partly drawn) | . | . | . | 44 | . | . | 33 | .
COc1ccccc1-n1c(O)c(/C=C2\C=Nc3ccccc32)c(=O)[nH]c1=O | . | . | . | 40 | . | . | 43 | .
O=S(=O)(c1ccccc1)N1CCCCC1c1cccnc1 (stereo not drawn) | . | . | . | . | . | . | / | /
O=C1NC(=O)C(=Cc2ccc(-c3ccc(Cl)cc3)o2)C(=O)N1 | . | . | 94 | 33 | . | . | . | .
Cc1ccccc1-[n+]1c(-c2ccccc2)cc(-c2ccccc2)cc1-c1ccccc1 | . | . | . | / | / | . | / | /
Cn1c(O)c(C(=O)c2ccccc2)c(=O)n(C)c1=O | . | . | . | . | . | . | / | /
O=C1NC(=O)C(=Cc2coc3ccc(O)cc3c2=O)C(=O)N1 | . | . | . | 39 | . | . | . | .
Cc1c(CCN)ccc2c1[nH]c1ccccc12 | . | . | . | . | . | . | / | /
COc1cc(/C=C2\C(=O)NC(=O)N(c3ccccc3)C2=O)cc(OC)c1O | . | . | 91 | 36 | . | . | . | .
O=C(O)Cn1cc(/C=C2\C(=O)NC(=O)N(c3ccc(Cl)cc3)C2=O)c2ccccc21 | . | . | . | . | . | . | / | /
Oc1ccc(CC2CC3CCN2CC3)cc1O (stereo not drawn) | . | . | 99 | 57 | . | . | . | .
c1cncc(C2CCCCN2)c1 (stereo not drawn) | . | . | / | . | . | . | / | /
O=C1NC(=O)C(=Cc2ccc(-c3ccc(F)cc3O)o2)C(=O)N1 | . | . | 98 | 51 | . | . | 58 | .
